ChEMBL document CHEMBL1909541, “Hantzsch reaction: synthesis and characterization of some new 1,4-dihydropyridine derivatives as potent antimicrobial and antioxidant agents” (Eur J Med Chem, 2011)

Legend:
Candida albicans [1] = experiment: Antifungal activity against Candida albicans MTCC 3017 at 0.25 mg/mL after 72 hrs by agar-well diffusion method; format: functional; settings: MTCC 3017, 72 h, read-out: DIZ
Procedure, shortened: (§1)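 Fungal spore suspensions made in normal saline were spread onto agar adjusted to pH 5.7, then dried 1 h at 37 °C. Wells were cut and loaded with test compounds in DMSO at different concentrations, with a DMSO control. Plates run in triplicate at 25 °C for 72 h. Read-out was inhibition zone diameter.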

[2] = Antifungal activity against Chrysosporium keratinophilum MTCC 2827 at 1 mg/mL after 72 hrs by agar-well diffusion method; format: functional; procedure, shortened: as §1
Escherichia coli [3] = experiment: Antibacterial activity against Escherichia coli ATCC 25922 at 0.5 mg/mL after 24 hrs by agar-well diffusion method; format: functional; settings: ATCC 25922, 24 h, read-out: IZ
Procedure, shortened: (§2)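 Well diffusion on Mueller-Hinton agar seeded with 24 h old cultures. Test compounds dissolved in DMSO at 1, 0.5 and 0.25 mg/mL. 6 mm wells were punched with a sterile cork borer, test solutions added, and plates incubated 24 h at 37 °C.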

Escherichia coli [4] = experiment: Antibacterial activity against Escherichia coli ATCC 25922 at 1 mg/mL after 24 hrs by agar-well diffusion method; format: functional; settings: ATCC 25922, 24 h, read-out: IZ; procedure, shortened: as §2
Escherichia coli [5] = experiment: Antibacterial activity against Escherichia coli ATCC 25922 at 0.25 mg/mL after 24 hrs by agar-well diffusion method; format: functional; settings: ATCC 25922, 24 h, read-out: IZ; procedure, shortened: as §2
Pseudomonas aeruginosa [6] = experiment: Antibacterial activity against Pseudomonas aeruginosa ATCC 27853 at 0.5 mg/mL after 24 hrs by agar-well diffusion method; format: functional; settings: ATCC 27853, 24 h, read-out: IZ; procedure, shortened: as §2
Staphylococcus aureus [7] = experiment: Antibacterial activity against Staphylococcus aureus ATCC 25923 at 0.25 mg/mL after 24 hrs by agar-well diffusion method; format: functional; settings: ATCC 25923, 24 h, read-out: IZ; procedure, shortened: as §2
Mus musculus [8] = experiment: Acute toxicity in Swiss albino mouse assessed as mortality up to 3000 mg/kg, po in single dose measured up to 24 hrs; format: organism-based; design: dose 3000 mg/kg, route oral; settings: in vivo
Procedure, shortened: (§3)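 Single oral dose per OECD acute oral toxicity guidelines, 250 to 3000 mg/kg, given as a fine suspension in double distilled water with Tween 80. Toxic symptoms and behavioral changes observed continuously for 4 h, then at 8, 12 and 24 h; deaths recorded.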

Staphylococcus aureus [9] = experiment: Antibacterial activity against Staphylococcus aureus ATCC 25923 at 1 mg/mL after 24 hrs by agar-well diffusion method; format: functional; settings: ATCC 25923, 24 h, read-out: IZ; procedure, shortened: as §2
Candida albicans [10] = experiment: Antifungal activity against Candida albicans MTCC 3017 at 1 mg/mL after 72 hrs by agar-well diffusion method; format: functional; settings: MTCC 3017, 72 h, read-out: DIZ; procedure, shortened: as §1
[11] = Antifungal activity against Chrysosporium keratinophilum MTCC 2827 at 0.5 mg/mL after 72 hrs by agar-well diffusion method; format: functional; procedure, shortened: as §1
[12] = system: Radical scavenging activity; experiment: Antioxidant activity assessed as DPPH free radical scavenging activity at 100 uM after 30 mins; format: functional
Procedure, shortened: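 Sample brought to 1 mL with MeOH and mixed with 3 mL fresh 0.1 mM DPPH. Kept 30 min in the dark, then absorbance read at 517 nm. A DPPH control without sample was included. Scavenging (%) = [(Abs control − Abs sample)/Abs control] × 100.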

Staphylococcus aureus [13] = experiment: Antibacterial activity against Staphylococcus aureus ATCC 25923 at 0.5 mg/mL after 24 hrs by agar-well diffusion method; format: functional; settings: ATCC 25923, 24 h, read-out: IZ; procedure, shortened: as §2
Candida albicans [14] = experiment: Antifungal activity against Candida albicans MTCC 3017 at 0.5 mg/mL after 72 hrs by agar-well diffusion method; format: functional; settings: MTCC 3017, 72 h, read-out: DIZ; procedure, shortened: as §1
Pseudomonas aeruginosa [15] = experiment: Antibacterial activity against Pseudomonas aeruginosa ATCC 27853 at 0.25 mg/mL after 24 hrs by agar-well diffusion method; format: functional; settings: ATCC 27853, 24 h, read-out: IZ; procedure, shortened: as §2
Aspergillus flavus [16] = experiment: Antifungal activity against Aspergillus flavus MTCC 3306 at 0.5 mg/mL after 72 hrs by agar-well diffusion method; format: functional; settings: MTCC 3306, 72 h, read-out: DIZ; procedure, shortened: as §1
Aspergillus flavus [17] = experiment: Antifungal activity against Aspergillus flavus MTCC 3306 at 0.25 mg/mL after 72 hrs by agar-well diffusion method; format: functional; settings: MTCC 3306, 72 h, read-out: DIZ; procedure, shortened: as §1
[18] = Antifungal activity against Chrysosporium keratinophilum MTCC 2827 at 0.25 mg/mL after 72 hrs by agar-well diffusion method; format: functional; procedure, shortened: as §1
Mus musculus [19] = experiment: Acute toxicity in Swiss albino mouse assessed as behavioral changes up to 3000 mg/kg, po in single dose measured up to 24 hrs; format: organism-based; design: dose 3000 mg/kg, route oral; settings: in vivo; procedure, shortened: as §3
Pseudomonas aeruginosa [20] = experiment: Antibacterial activity against Pseudomonas aeruginosa ATCC 27853 at 1 mg/mL after 24 hrs by agar-well diffusion method; format: functional; settings: ATCC 27853, 24 h, read-out: IZ; procedure, shortened: as §2
Aspergillus flavus [21] = experiment: Antifungal activity against Aspergillus flavus MTCC 3306 at 1 mg/mL after 72 hrs by agar-well diffusion method; format: functional; settings: MTCC 3306, 72 h, read-out: DIZ; procedure, shortened: as §1
Mus musculus [22] = experiment: Acute toxicity in Swiss albino mouse assessed as mortality at >2000 mg/kg, po in single dose measured up to 24 hrs; format: organism-based; settings: in vivo; procedure, shortened: as §3
Mus musculus [23] = experiment: Acute toxicity in Swiss albino mouse assessed as behavioral changes at >2000 mg/kg, po in single dose measured up to 24 hrs; format: organism-based; settings: in vivo; procedure, shortened: as §3

Row | Compound | zone of inhibition at 250 µg/mL (Candida albicans [1]) | inhibition zone (IZ) [2] | zone of inhibition at 500 µg/mL (Escherichia coli [3]) | zone of inhibition at 1000 µg/mL (Escherichia coli [4]) | zone of inhibition at 250 µg/mL (Escherichia coli [5]) | zone of inhibition at 500 µg/mL (Pseudomonas aeruginosa [6]) | zone of inhibition at 250 µg/mL (Staphylococcus aureus [7]) | Activity (Mus musculus [8]) | zone of inhibition at 1000 µg/mL (Staphylococcus aureus [9]) | zone of inhibition at 1000 µg/mL (Candida albicans [10]) | inhibition zone (IZ) [11] | Activity [12] | zone of inhibition at 500 µg/mL (Staphylococcus aureus [13]) | zone of inhibition at 500 µg/mL (Candida albicans [14]) | zone of inhibition at 250 µg/mL (Pseudomonas aeruginosa [15]) | zone of inhibition at 500 µg/mL (Aspergillus flavus [16]) | zone of inhibition at 250 µg/mL (Aspergillus flavus [17]) | inhibition zone (IZ) [18] | zone of inhibition at 1000 µg/mL (Pseudomonas aeruginosa [20]) | zone of inhibition at 1000 µg/mL (Aspergillus flavus [21]) | also measured
1 | CCOC(=O)C1=C(C)NC(C)=C(C(=O)OCC)C1c1c[nH]nc1-c1ccc(-c2ccccc2)cc1 | 2 mm | 3 mm | 10 mm | 13 mm | 7 mm | 13 mm | 10 mm | Non-toxic | 16 mm | 6 mm | 0 mm | 65.3% | 12 mm | 4 mm | 11 mm | 2 mm | 1 mm | 0 mm | 17 mm | 5 mm | Activity (Mus musculus [19]): Non-toxic
2 | CCOC(=O)C1=C(C)NC(C)=C(C(=O)OCC)C1c1c[nH]nc1-c1ccc(Cl)cc1 | 0 mm | 3 mm | 12 mm | 17 mm | 10 mm | 13 mm | 8 mm | – | 15 mm | 4 mm | 0 mm | 62.3% | 10 mm | 2 mm | 10 mm | 0 mm | 0 mm | 0 mm | 16 mm | 2 mm | Activity (Mus musculus [22]): Toxic; Activity (Mus musculus [23]): Toxic
3 | CCOC(=O)C1=C(C)NC(C)=C(C(=O)OCC)C1c1c[nH]nc1-c1ccc(SC)cc1 | 0 mm | 0 mm | 12 mm | 17 mm | 9 mm | 11 mm | 10 mm | Non-toxic | 16 mm | 0 mm | 0 mm | 61.1% | 12 mm | 0 mm | 8 mm | 0 mm | 0 mm | 0 mm | 14 mm | 0 mm | Activity (Mus musculus [19]): Non-toxic
